Species on record: Cavia porcellus
Assay: Beta-Funaltrexamine antagonism of morphine agonism in the presence of compound was determined in Guinea pig ileum at concentration of 20 nM
Type: functional
Procedure, shortened: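 Guinea pig ileum protection assay. The protector was added to the tissue 10 min before 20 nM β-FNA, which was applied for 30 min. The tissue was then washed 30 times with intermittent chasing by 500 nM naloxone. The result is the morphine IC50 in treated tissue divided by the morphine IC50 in control tissue of the same preparation, given with SE and n.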

O=C1CC[C@@]2(O)[C@H]3Cc4ccc(O)c5c4[C@@]2(CCN3CC2CC2)[C@H]1O5 [NALTREXONE]
IC50 ratio: 2.1

— ChEMBL document CHEMBL1123355, “Activity of N-methyl-alpha- and -beta-funaltrexamine at opioid receptors” (1986)
